RORA inh – inhibitors of human nuclear receptor RORA; actives 0.43% (n = 65,000); CHO-K1 Gal4-RORA LBD luciferase reporter, luminescence; inhibition, % at 10 µM;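 active means inhibition above the mean of all tested compounds plus 3 SD, cut at about 52% in these data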;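 further: 0% = RORA-transfected cells with DMSO and 100% = mock-transfected cells lacking RORA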
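System: transiently transfected CHO-K1 cells, Gal4-DBD/human RORA-LBD fusion plus 5xGal4-luciferase reporter. Doses: one dose of 10 µM final. Timing: 20 h compound treatment, 37 °C. Measured by: luminescence. Evaluation: % inhibition of basal luciferase versus +RORA/-RORA DMSO controls. Benchmarks: mock-transfected cells as 100%, +RORA DMSO cells as 0%. Replicates: single test per compound.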
An asterisk follows results filed as active. This is one part of a sample in which hits are shown more often than they occur.

SMILES	RORA inh
Cc1ccccc1-n1c(O)c(C=Nc2ccc(N(C)C)cc2)c(=O)[nH]c1=O	-4
CCN(CC)CCCN=C(C)c1c(O)n(-c2ccccc2)c(=O)[nH]c1=O	24
O=C(CN1C2CCC1CC(O)(c1cccnc1)C2)Nc1ccc2c(c1)OCO2 (centres undefined)	-3
COCCOC(=O)C1=C(N)Oc2c(c(=O)oc3ccccc23)C1c1ccncc1 (centres undefined)	17
Cc1ccc(Cl)cc1-n1c(O)c(C=NCCCN2CCOCC2)c(=O)[nH]c1=O	14
CN1CCN(CCC(C#N)(c2ccccc2)c2ccccc2)CC1	18
C[C@@]1(CO)[C@H](O)CC[C@@]2(C)[C@H]1CC[C@H]1C[C@@H]3C[C@@]12CC[C@]3(O)CO	82*
O=C1NC(=O)C(CCc2ccncc2)(C2CCCCC2)C(=O)N1	2
CCOC(=O)N(CC)c1ccc(C(O)(C(=O)OC)C(F)(F)F)cc1 (centres undefined)	5
Cn1ncnc2c(=O)n(C)c(=O)nc1-2	98*

Source: PubChem (The Scripps Research Institute Molecular Screening Center)
